# Test results published in ChEMBL document CHEMBL4014343 (J Med Chem, 2017).
# The source made the active and inactive calls. No cut-off for these calls is given here.
# Biological target: Cyclin-dependent kinase 1/cyclin B1 (Homo sapiens, UniProt P06493)
# Test: Inhibition of full length human C-terminal His6-tagged CDK1/N-terminal GST-tagged CyclinB expressed in baculovirus infected sf21 cells after 10 mins in presence of [gamma32P]ATP by beta counting method
# Format: cell-based
# Details: not given
row,IC50,Compound
1,> 10 µM,Cc1ccc2c(c1)/C(=C1/Nc3ccccc3/C1=N\OCCO[C@@H]1O[C@H](CO)[C@@H](O)[C@H](O)[C@H]1O)C(=O)N2
2,5.58 µM,COc1ccc2c(c1)/C(=C1\Nc3ccccc3\C1=N/OCCO[C@@H]1O[C@H](CO)[C@@H](O)[C@H](O)[C@H]1O)C(=O)N2
3,1.65 µM,O=C1Nc2ccccc2/C1=C1/Nc2ccccc2/C1=N\OCC(O)CO (stereo not given)

# Biological target: T1, Aurora kinase C (Homo sapiens) (UniProt Q9UQB9)
# T1 sequence (whole entry): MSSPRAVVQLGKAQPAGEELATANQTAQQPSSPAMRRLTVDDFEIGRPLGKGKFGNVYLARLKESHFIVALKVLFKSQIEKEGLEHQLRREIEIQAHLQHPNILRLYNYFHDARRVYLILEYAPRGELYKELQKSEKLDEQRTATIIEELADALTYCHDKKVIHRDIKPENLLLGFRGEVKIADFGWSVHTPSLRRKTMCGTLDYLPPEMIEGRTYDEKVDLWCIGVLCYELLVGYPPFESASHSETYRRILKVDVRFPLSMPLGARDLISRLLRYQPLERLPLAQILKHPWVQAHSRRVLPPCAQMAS
# Test: Inhibition of human N-terminal GST-tagged Aurora B (M1 to S27 residues) expressed in sf9 cells at 1 uM using CDC25C-derived peptide as substrate by filter binding assay
# Details: not given
# Summary of the method: (§1)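 Single-point profiling at 1 μM in a 22-kinase panel, performed externally by ProQinase; activity read as residual percent of control.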
row,inhibition,Compound
1,Active,O=C1Nc2ccccc2/C1=C1/Nc2ccccc2/C1=N\OCC(O)CO (stereo not given)

# Biological target: CDK2/Cyclin A2 (Homo sapiens, UniProt P24941)
# Test: Inhibition of full length human C-terminal His6-tagged CDK2/N-terminal GST-tagged CyclinA expressed in baculovirus infected sf21 cells after 10 mins in presence of [gamma32P]ATP by beta counting method
# Details: not given
row,IC50,Compound
1,9.3 µM,Cc1ccc2c(c1)/C(=C1/Nc3ccccc3/C1=N\OCCO[C@@H]1O[C@H](CO)[C@@H](O)[C@H](O)[C@H]1O)C(=O)N2
2,0.84 µM,COc1ccc2c(c1)/C(=C1\Nc3ccccc3\C1=N/OCCO[C@@H]1O[C@H](CO)[C@@H](O)[C@H](O)[C@H]1O)C(=O)N2
3,0.54 µM,O=C1Nc2ccccc2/C1=C1/Nc2ccccc2/C1=N\OCC(O)CO (stereo not given)

# Biological target: Aurora kinase B (Homo sapiens) (UniProt Q96GD4)
# Test: Inhibition of human N-terminal GST/His6-tagged Aurora B (A2 to A344 residues) expressed in sf9 cells at 1 uM using tetra(LRRLSLG) as substrate by filter binding assay
# Details: not given
# Summary of the method: as §1
row,inhibition,Compound
1,Active,O=C1Nc2ccccc2/C1=C1/Nc2ccccc2/C1=N\OCC(O)CO (stereo not given)

# Test system: not listed separately
# Test: Antiproliferative activity against human LXFL 529L cells after 3 days by SRB assay
# Format: functional, cell-based
# Details: Homo sapiens, LXFL 529L, 72 h
row,Compound,IC50
1,Cc1ccc2c(c1)/C(=C1/Nc3ccccc3/C1=N\OCCO[C@@H]1O[C@H](CO)[C@@H](O)[C@H](O)[C@H]1O)C(=O)N2,2 µM
2,COc1ccc2c(c1)/C(=C1\Nc3ccccc3\C1=N/OCCO[C@@H]1O[C@H](CO)[C@@H](O)[C@H](O)[C@H]1O)C(=O)N2,1.1 µM
3,O=C1Nc2ccccc2/C1=C1/Nc2ccccc2/C1=N\OCC(O)CO (stereo not given),0.9 µM

# Biological target: T2, Glycogen synthase kinase-3 beta (Homo sapiens, UniProt P49841)
# Test: Inhibition of recombinant GSK3beta (unknown origin) after 10 mins in presence of [gamma32P]ATP by beta counting method
# Details: not given
# Summary of the method: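 Recombinant kinase with 0.4 μCi [γ-32P]ATP per vial, 10 min at 30 °C; spotted on P81 paper, washed in 0.75% phosphoric acid, counted by β-scintillation. IC50 by linear regression versus solvent control; duplicates, ≥3 independent experiments.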
row,IC50,Compound
1,0.29 µM,Cc1ccc2c(c1)/C(=C1/Nc3ccccc3/C1=N\OCCO[C@@H]1O[C@H](CO)[C@@H](O)[C@H](O)[C@H]1O)C(=O)N2
2,0.1 µM,COc1ccc2c(c1)/C(=C1\Nc3ccccc3\C1=N/OCCO[C@@H]1O[C@H](CO)[C@@H](O)[C@H](O)[C@H]1O)C(=O)N2
3,0.11 µM,O=C1Nc2ccccc2/C1=C1/Nc2ccccc2/C1=N\OCC(O)CO (stereo not given)

# Biological target: Cyclin-dependent kinase 2/cyclin E1 (Homo sapiens, UniProt P24941)
# Test: Inhibition of full length human C-terminal His6-tagged CDK2/N-terminal GST-tagged CyclinE expressed in baculovirus infected sf21 cells after 10 mins in presence of [gamma32P]ATP by beta counting method
# Details: not given
row,IC50,Compound
1,0.92 µM,Cc1ccc2c(c1)/C(=C1/Nc3ccccc3/C1=N\OCCO[C@@H]1O[C@H](CO)[C@@H](O)[C@H](O)[C@H]1O)C(=O)N2
2,0.09 µM,COc1ccc2c(c1)/C(=C1\Nc3ccccc3\C1=N/OCCO[C@@H]1O[C@H](CO)[C@@H](O)[C@H](O)[C@H]1O)C(=O)N2
3,0.21 µM,O=C1Nc2ccccc2/C1=C1/Nc2ccccc2/C1=N\OCC(O)CO (stereo not given)

# Biological target: Cyclin-dependent kinase 4/cyclin D1 (Homo sapiens) (UniProt P11802+P24385)
# Test: Inhibition of recombinant human N-terminal GST-tagged CDK4 (S4 to E303 residues)/Cyclin D1 (Q4 to I295 residues) expressed in sf9 cells at 1 uM using RB-CTF as substrate by filter binding assay
# Details: not given
# Summary of the method: as §1
row,inhibition,Compound
1,Active,O=C1Nc2ccccc2/C1=C1/Nc2ccccc2/C1=N\OCC(O)CO (stereo not given)

# Biological target: Fibroblast growth factor receptor 1 (Homo sapiens) (UniProt P11362)
# Test: Inhibition of human N-terminal GST/His6-tagged FGFR1 (G400 to R820 residues) expressed in baculovirus infected sf9 cells at 1 uM using Poly(Glu,Tyr)4:1 as substrate by filter binding assay
# Details: not given
# Summary of the method: as §1
row,inhibition,Compound
1,Active,O=C1Nc2ccccc2/C1=C1/Nc2ccccc2/C1=N\OCC(O)CO (stereo not given)

# Biological target: Cyclin-dependent kinase 1/cyclin B1 (Homo sapiens) (UniProt P06493+P14635)
# Test: Inhibition of recombinant human N-terminal GST/His6-tagged CDK1 (M1 to M297 residues)/Cyclin B1 (M1 to V433 residues) expressed in sf9 cells at 1 uM using RB-CTF as substrate by filter binding assay
# Details: not given
# Summary of the method: as §1
row,inhibition,Compound
1,Active,O=C1Nc2ccccc2/C1=C1/Nc2ccccc2/C1=N\OCC(O)CO (stereo not given)

# Biological target: Cyclin-dependent kinase 2/cyclin E1 (Homo sapiens) (UniProt P24864+P24941)
# Test: Inhibition of recombinant human N-terminal GST-tagged CDK2 (M1 to L298 residues)/Cyclin E1 (M1 to A395 residues) expressed in sf9 cells at 1 uM using RB-CTF as substrate by filter binding assay
# Details: not given
# Summary of the method: as §1
row,inhibition,Compound
1,Active,O=C1Nc2ccccc2/C1=C1/Nc2ccccc2/C1=N\OCC(O)CO (stereo not given)

# Biological target: Cyclin-dependent kinase 5/CDK5 activator 1 (Homo sapiens) (UniProt Q00535+Q15078)
# Test: Inhibition of recombinant human N-terminal GST-tagged CDK5 (M1 to P292 residues)/p35NCK (M1 to R307 residues) expressed in baculovirus infected sf9 cells at 1 uM using RB-CTF as substrate by filter binding assay
# Details: not given
# Summary of the method: as §1
row,inhibition,Compound
1,Active,O=C1Nc2ccccc2/C1=C1/Nc2ccccc2/C1=N\OCC(O)CO (stereo not given)

# Biological target: CDK2/Cyclin A2 (Homo sapiens) (UniProt P24941+P20248)
# Test: Inhibition of recombinant human N-terminal GST-tagged CDK2 (M1 to L298 residues)/Cyclin A2 (M1 to L432 residues) expressed in baculovirus infected sf9 cells at 1 uM using Histone H1 as substrate by filter binding assay
# Details: not given
# Summary of the method: as §1
row,inhibition,Compound
1,Active,O=C1Nc2ccccc2/C1=C1/Nc2ccccc2/C1=N\OCC(O)CO (stereo not given)

# Biological target: T2, Glycogen synthase kinase-3 beta
# Test: Inhibition of human N-terminal GST/His6-tagged GSK3beta (M1 to T420 residues) expressed in baculovirus infected sf9 cells at 1 uM using RBER-IRStide as substrate by filter binding assay
# Details: not given
# Summary of the method: as §1
row,inhibition,Compound
1,Active,O=C1Nc2ccccc2/C1=C1/Nc2ccccc2/C1=N\OCC(O)CO (stereo not given)

# Biological target: Serine/threonine-protein kinase Chk2 (Homo sapiens) (UniProt O96017)
# Test: Inhibition of CHK2 (unknown origin) at 1 uM
# Details: not given
# Summary of the method: as §1
row,inhibition,Compound
1,Active,O=C1Nc2ccccc2/C1=C1/Nc2ccccc2/C1=N\OCC(O)CO (stereo not given)

# Biological target: T3, Aurora kinase A (Homo sapiens) (UniProt O14965)
# T3 sequence (whole entry): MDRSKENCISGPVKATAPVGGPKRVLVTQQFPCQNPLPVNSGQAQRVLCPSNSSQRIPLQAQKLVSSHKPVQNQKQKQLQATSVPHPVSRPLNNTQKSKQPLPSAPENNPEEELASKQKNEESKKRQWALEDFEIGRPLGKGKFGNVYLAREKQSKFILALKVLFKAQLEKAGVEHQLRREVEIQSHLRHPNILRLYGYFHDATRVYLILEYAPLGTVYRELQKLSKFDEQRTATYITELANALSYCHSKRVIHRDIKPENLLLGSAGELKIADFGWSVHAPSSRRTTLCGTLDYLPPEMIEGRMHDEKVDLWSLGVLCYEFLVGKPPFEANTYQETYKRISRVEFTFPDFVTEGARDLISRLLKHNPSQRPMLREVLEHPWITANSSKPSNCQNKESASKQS
# Test: Inhibition of human N-terminal GST/His6-tagged Aurora A (M1 to S403 residues) expressed in baculovirus infected sf9 cells at 1 uM using tetra(LRRLSLG) as substrate by filter binding assay
# Details: not given
# Summary of the method: as §1
row,inhibition,Compound
1,Active,O=C1Nc2ccccc2/C1=C1/Nc2ccccc2/C1=N\OCC(O)CO (stereo not given)

# Biological target: CDK6/cyclin D3 (Homo sapiens, UniProt Q00534)
# Test: Inhibition of full length human N-terminal His6-tagged CDK6/N-terminal GST-tagged CyclinD3 expressed in sf21 cells after 10 mins in presence of [gamma32P]ATP by beta counting method
# Details: not given
row,IC50,Compound
1,1.65 µM,Cc1ccc2c(c1)/C(=C1/Nc3ccccc3/C1=N\OCCO[C@@H]1O[C@H](CO)[C@@H](O)[C@H](O)[C@H]1O)C(=O)N2
2,0.41 µM,COc1ccc2c(c1)/C(=C1\Nc3ccccc3\C1=N/OCCO[C@@H]1O[C@H](CO)[C@@H](O)[C@H](O)[C@H]1O)C(=O)N2
3,0.075 µM,O=C1Nc2ccccc2/C1=C1/Nc2ccccc2/C1=N\OCC(O)CO (stereo not given)

# Test system: MCF7
# Test: Antiproliferative activity against human MCF7 cells after 3 days by SRB assay
# Format: functional, cell-based
# Details: Homo sapiens, MCF7, 72 h
row,IC50,Compound
1,1.5 µM,Cc1ccc2c(c1)/C(=C1/Nc3ccccc3/C1=N\OCCO[C@@H]1O[C@H](CO)[C@@H](O)[C@H](O)[C@H]1O)C(=O)N2
2,0.7 µM,COc1ccc2c(c1)/C(=C1\Nc3ccccc3\C1=N/OCCO[C@@H]1O[C@H](CO)[C@@H](O)[C@H](O)[C@H]1O)C(=O)N2
3,0.1 µM,O=C1Nc2ccccc2/C1=C1/Nc2ccccc2/C1=N\OCC(O)CO (stereo not given)

# Test system: not listed separately
# Test: Solubility of the compound in water by spectrophotometric method
# Format: physicochemical
# Details: not given
# Summary of the method: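 Ethanol standard solutions define absorbance maxima; aqueous solubility then quantified spectrophotometrically at that maximum by calibration.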
row,solubility,Compound
1,2 µg/mL,Cc1ccc2c(c1)/C(=C1/Nc3ccccc3/C1=N\OCCO[C@@H]1O[C@H](CO)[C@@H](O)[C@H](O)[C@H]1O)C(=O)N2
2,50 µg/mL,COc1ccc2c(c1)/C(=C1\Nc3ccccc3\C1=N/OCCO[C@@H]1O[C@H](CO)[C@@H](O)[C@H](O)[C@H]1O)C(=O)N2
3,2 µg/mL,O=C1Nc2ccccc2/C1=C1/Nc2ccccc2/C1=N\OCC(O)CO (stereo not given)
